Results: paper PMC3220529 (The Journal of Biological Chemistry, 2011)
“Also recorded” adds a separate entry of the source. Blank lines part the entries; values can stand above or below the molecule they belong to.

Assays:
[1] = tested on: A10A2; assay: Peptide array of AHNAK C terminus probed with Alexa Fluor 680-A10A2; assay type: binding, rabbit; conditions: 18-residue peptides shifted by 3 residues, Alexa-A10A2 0.2 μM, 2 h, 700 nm
How it was run: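 330 spots of 18-residue AHNAK peptides (residues 4884–5890, 3-residue offset) were Fmoc-synthesized on […]. Membranes were methanol-hydrated, washed in TBS + 0.05% Tween, and blocked 1 h with skim milk. A10A2 is a rabbit S100A10(C82S)–annexin A2 hybrid made in E. coli.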

[2] = target: S100A10^C82S-annexin A2 hybrid protein (A10A2) (rabbit | not stated); assay: native MS
[3] = target: S100A10^C82S (rabbit S100A10 with Cys82 changed to Ser) (rabbit); assay: native MS
[4] = target: T1, A10A2 hybrid protein (dimer) (Oryctolagus cuniculus, UniProt Q6SQH4, C83S); assay: Isothermal titration calorimetry of AHNAK5 into A10A2; assay type: binding, rabbit
[5] = tested on: S100A10; assay type: binding, rabbit; conditions: absence of annexin A2 peptide; data not shown
[6] = tested on: S100A10; assay: Fluorescence titration of acrylodan-labeled S100A10 with AHNAK5; assay type: binding, rabbit; conditions: absence of annexin A2 peptide
[7] = target: S100A10-annexin A2 hybrid protein (A10A2) dimer (Oryctolagus cuniculus, UniProt Q6SQH4, C83S); assay: NMR titration; assay type: binding, rabbit; conditions: pH 7.0
[8] = target: S100A10-annexin A2 (Oryctolagus cuniculus, UniProt Q6SQH4, C83S); assay: Overall binding of AHNAK5 to S100A10-annexin A2; design: species or system rabbit; conditions: S100A10 without annexin A2 peptide; discussion statement
[9] = target: T1, A10A2 hybrid protein (dimer); assay: Fluorescence titration of acrylodan-labeled A10A2 with AHNAK5; assay type: binding, rabbit; conditions: shifted from near 495 nm; intensity decreased; pH 7.4
How it was run: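 Rabbit S100A10(C82S)–annexin A2 hybrid was made as a GST fusion in E. coli, cleaved with PreScission, and labelled with acrylodan. 167 nM labelled protein in 20 mM Tris-HCl, 120 mM NaCl, 1 mM DTT, pH 7.4, was stirred at room temperature. Peptide was added stepwise with 2 min stirring each. Excitation 375 nm, emission 400–600 nm, ΔF at 500 nm. Duplicate titrations were globally fit 1:1 for Kd.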

[10] = target: acrylodan-labeled A10A2 hybrid protein (rabbit | not stated); assay: other fluorescence titration
[11] = target: S100A10^C82S-annexin A2 hybrid protein (A10A2) (rabbit | not stated); assay: ITC
[12] = target: non-covalent complex of S100A10 (C82S) dimer with two annexin A2 peptides (residues 1-15) (rabbit | not stated); assay: native MS
[13] = target: S100A10^C82S-annexin A2 hybrid protein (A10A2) (rabbit | not stated); assay: NMR titration

Molecule: sequence e: AHNAK array region Gly5652–Gly5675; most intense spot 5652–5669 (GSGKVTFPKMKIPKFTFSGRELVG)
A10A2 binding in peptide array (intensity, words) [1]: best interaction with A10A2; also recorded: most intense binding at any one spot

Molecule: sequence d: AHNAK array region Asn5607–Ile5633 (NLDTSKFAGGLHFSGPKVEGGVKGGQI)
A10A2 binding in peptide array (intensity, words) [1]: best interaction with A10A2

Molecule: S100A10^C82S (rabbit S100A10 with Cys82 changed to Ser) (natural protein)
stoichiometry N [3]: 2

Molecule: sequence c: AHNAK array region Pro5220–Ile5243 (PDVDLQGPEAKIKFPKFSMPKIGI)
A10A2 binding in peptide array (intensity, words) [1]: best interaction with A10A2

Molecule: sequence a: AHNAK array region Thr4917–Gly4940 (overlapping 18-residue peptides) (TAPDVDLHLKAPKIGFSGPKLEGG)
A10A2 binding in peptide array (intensity, words) [1]: best interaction with A10A2

Molecule: Ac-GKVTFPKMKIPKFTFSGREL-NH2 [AHNAK5]
entropy change ([4]; ITC): positive entropy change
ΔH (binding enthalpy) ([4]; ITC, 35 °C, pH 7.2): -10 ± 0.096 kcal/mol
ΔS (entropy change) ([4]; ITC, 35 °C, pH 7.2): 0.00201 kcal/mol
n (binding sites), ITC ([4]; single binding site fit, 35 °C, pH 7.2): 1.02
interaction with S100A10 without annexin A2, NMR [5]: did not show an interaction between S100A10 and AHNAK5; also recorded: no evidence for interaction of AHNAK5 with S100A10 in the absence of annexin A2
precipitation during titration of S100A10 with AHNAK5 [5]: prone to precipitation
A10A2 binding in peptide array (intensity, words) [1]: strong interaction with A10A2
interaction with S100A10, fluorescence [6]: little wavelength shift, suggestive of a poor interaction
exchange regime / peak doubling on AHNAK5 binding, A10A2 ([7]; 1H-15N HSQC, 0.5 mM A10A2 (protomer), 0.25 mM AHNAK5, 35 °C): disappearance of peaks from S100A10 and the appearance of new resonances on the slow exchange time scale; also recorded: resonances from the annexin A2 portion of A10A2 also exhibited peak doubling
stoichiometry AHNAK5 : A10A2 dimer, NMR ([7]; inflection point of peak intensity changes, 35 °C): one AHNAK5 peptide to one A10A2 dimer
interaction in experiments lacking annexin A2 peptide (summary) [8]: little or no observable interaction
acrylodan-A10A2 fluorescence maximum upon addition of AHNAK5 [9]: 500 nm

Molecule: sequence h: AHNAK array region Leu5808–Glu5837 (LEGGKVKGKHGKLKFGTFGGLGSKSKGHYE)
A10A2 binding in peptide array (intensity, words) [1]: best interaction with A10A2

Molecule: sequence b: AHNAK array region Asp4959–Pro4994; most intense spot 4968–4985 (DSPDINIEGPDVKIPKFKKPKFGFGAKSPKADIKSP)
A10A2 binding in peptide array (intensity, words) [1]: best interaction with A10A2; also recorded: most intense binding at any one spot

Molecule: Ac-STVHEILSKLSLEGD-NH2 [annexin A2 peptide (residues 1-15)]
stoichiometry N (annexin A2 peptides per S100A10 dimer) [3]: 2

The remaining lines, values ahead:

stoichiometry N [2]: 2
Molecule: S100A10^C82S-annexin A2 hybrid protein (A10A2)

A10A2 binding in peptide array (intensity, words) [1]: best interaction with A10A2
Molecule: sequence f: AHNAK array region Ser5703–Thr5729 (SEVKLKKSKIKMPKFNFSKPKGKGGVT)

A10A2 binding in peptide array (intensity, words) [1]: best interaction with A10A2
Molecule: sequence g: AHNAK array region Ala5757–Ser5780 (AEAEASSPKGKFSLFKSKKPRHRS)

Kd [10]: 35 nM
Kd [11]: 28 nM
dH [11]: -10 kcal/mol
stoichiometry N (AHNAK5 per A10A2 dimer) [11]: 1.02
stoichiometry N [12]: 1
stoichiometry N (AHNAK5 per A10A2 dimer) [2]: 1
Kd [13]: < 1000 nM
stoichiometry N (AHNAK5 per A10A2 dimer) [13]: 1
Molecule: Ac-GKVTFPKMKIPKFTFSGREL-NH2 [AHNAK5 peptide (AHNAK residues Gly5654-Leu5673)]
